ADAM10 inh: human ADAM10 inhibitors, primary screen, biochemical, QFRET, HTS | inhibition, % at 7 µM | Disintegrin and metalloproteinase domain-containing protein 10 (Homo sapiens), O14672 | recombinant ADAM10, EDANS/DABCYL FRET peptide cleavage, 3 h | hit rate 0.62% among 370,000 | AID 720582, 2013;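 active = inhibition above a per-campaign cutoff equal to the mean of compounds falling between control-based bounds plus 3 SD, cut at about 20% in these data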;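 note: 0% = DMSO wells while the 100% control is not disclosed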
NR3A LBD binder: binders of NR3A ligand-binding domain, primary screen, biophysical, differential scanning fluorimetry, uHTS. Tm shift relative to glycine control, % at 25 µM. AID 1259313, 2017. NR3A LBD differential scanning fluorimetry, Tm shift; 0% = protein alone, 100% = glycine-bound protein. Glutamate receptor ionotropic, NMDA 3A (GRIN3A) ligand-binding domain. hit rate 2.5% among 340,000;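 active = melting temperature shift of at least 10% of the positive control shift, at one fixed dose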
MPTP inh: mitochondrial permeability transition pore inhibitors, primary screen, biochemical, isolated mouse mitochondria, absorbance | Ca2+ swelling absorbance, 30 min | inhibition, % at 10 µM | hit rate 1.4% among 360,000;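 active = inhibition of 50% or more, scaled per plate between neutral and stimulator controls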;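 note: 0% = DMSO wells given calcium and 100% = 1 mM EGTA wells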
SKN-1 block: suppressors of acrylamide-induced Pgst-4::GFP reporter in worms, primary screen, SKN-1 inhibitor project, whole organism, uHTS, GFP/RFP fluorescence ratio, strain VP596 | C. elegans VP596 Pgst-4::GFP/RFP ratio, 24 h | hit rate 0.49% among 360,000 | inhibition, % at 21.8 µM | AID 624304, 2012;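 active = interference check ratio from 0.5 to 1.5 plus GFP to RFP signal ratio inhibition reaching or exceeding a fixed threshold, cut at about 30% in these data, passing the limit was not always enough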
MT1-MMP act inh: blockers of MT1-MMP proenzyme processing, primary screen, HT1080 RFP-PRO-GFP cells, GFP/RFP fluorescence | GFP/RFP ratio fluorescence, overnight; percent of plate control window, DMSO zero | GFP/RFP ratio change, % at 20 µM | hit rate 0.061% among 360,000;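 active = GFP/RFP ratio change of at least 30% with cell ATP level not reduced by more than half and red fluorescence within 50% of control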
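Compound: 20 µM single dose, 1% DMSO / System: HT1080 RFP-PRO-GFP cells / Controls: DMSO and RFP-L50D-GFP cell wells / Read-out basis: GFP/RFP fluorescence ratio / Schedule: overnight compound exposure at 37 °C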
ADAM17 inh: ADAM17 inhibitors, primary screen, biochemical, QFRET; inhibition, % at 6.95 µM; recombinant ADAM17, EDANS/DABCYL FRET peptide cleavage; hit rate 0.83% among 370,000; Disintegrin and metalloproteinase domain-containing protein 17 (Homo sapiens), P78536;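 active = inhibition above the mean of compounds lying between control limits plus 3 SD, set per campaign, cut at about 8.5% in these data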;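 note: 0% = DMSO-only wells as the low control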
Target sequence (P78536 215-824 limits assumed): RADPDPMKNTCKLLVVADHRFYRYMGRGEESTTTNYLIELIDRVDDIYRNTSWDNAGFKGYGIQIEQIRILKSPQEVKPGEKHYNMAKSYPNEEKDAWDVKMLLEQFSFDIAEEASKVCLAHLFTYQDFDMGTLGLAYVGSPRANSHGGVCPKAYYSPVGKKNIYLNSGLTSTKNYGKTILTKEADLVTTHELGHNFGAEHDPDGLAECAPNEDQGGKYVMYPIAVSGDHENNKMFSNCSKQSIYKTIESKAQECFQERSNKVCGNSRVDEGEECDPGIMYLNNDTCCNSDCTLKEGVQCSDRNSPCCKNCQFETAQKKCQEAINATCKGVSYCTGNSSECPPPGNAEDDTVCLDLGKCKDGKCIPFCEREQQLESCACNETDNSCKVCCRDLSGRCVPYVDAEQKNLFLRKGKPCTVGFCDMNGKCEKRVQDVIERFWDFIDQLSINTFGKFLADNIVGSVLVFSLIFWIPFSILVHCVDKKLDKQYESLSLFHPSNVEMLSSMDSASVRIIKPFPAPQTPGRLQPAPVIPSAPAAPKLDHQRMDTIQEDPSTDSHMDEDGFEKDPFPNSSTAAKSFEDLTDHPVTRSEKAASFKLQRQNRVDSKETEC
Starred values were filed as active, the others as inactive; i = inactive; · = no result given; ! = not active in a repeat. This is a sample that favours compounds with a hit; in the whole collection about 4.7% have one here.

SMILES	ADAM10 inh	NR3A LBD binder	MPTP inh	SKN-1 block	MT1-MMP act inh	ADAM17 inh
Cc1cc(C)nc(NS(=O)(=O)c2ccc(NC(=O)c3cc(-c4ccccc4)nc4ccccc34)cc2)n1	9	19*	-3	17	8	8
COc1ccc(/C=C/c2nc(C#N)c(NCCN(C)C)o2)cc1OC	-156	1	0	20	-2	-67
CSc1ccc(NC(=O)CSc2nc3[nH]c(=O)cc(O)c3s2)cc1	-3	14*	3	9	-2	-3
Cc1ccc2oc(=O)c3cc(C(=O)N4CCN(C)CC4)sc3c2c1	-24	1	-1	-6	4	-11
CC1(c2ccccc2)NC(=O)N(CC(=O)N2CCOCC2)C1=O (stereo not drawn)	3	0	-2	-40	-2	5
CC12CCCc3c(O)cc(=O)n(c31)-c1ccccc12 (stereo not drawn)	0	21*	-2	7	0	-1
Cc1nc(NC(=O)c2cc3c(C)nn(-c4ccccc4)c3s2)sc1C(=O)Nc1ccccc1	2	-1	0	27	0	1
c1ccc(-c2noc(-c3ccc4ccccc4c3)n2)nc1	·	0	1	42*	1	·
O=C(N/N=C/c1ccc(O)cc1O)C(=O)N/N=C/c1ccc(O)cc1O	-12	36*	1	15	-10	-3
CCCCC1OC2(C)OC(=N)C1(C#N)C(C#N)(C#N)C2c1ccccc1 (stereo not drawn)	i	-2	-4	44*	-7	-418
Cc1ccc(-c2nc(C=Nc3ccc(O)cc3)c(O)o2)cc1	-3	11*	0	-6	-8	0
O=C(Nc1cccc(NC(=O)c2cccs2)c1)c1ccc(Br)o1	11	16*	1	23	2	5
C[C@@H]1CCCCO[C@@H](CN(C)Cc2ccccc2)[C@@H](C)CN([C@H](C)CO)C(=O)c2cc(NC(=O)Nc3cccc4ccccc34)ccc2O1	-56	·	-1	-18	8	-16
CCOc1ccccc1C1CC(c2cccs2)=NN1S(C)(=O)=O (stereo not drawn)	-1	1	2	73	-36	0
COc1ccc(/C=C/C(=O)NCC(=O)N/N=C(/C)c2ccco2)cc1	6	14*	-1	6	3	0
CCCC1=NN2C(=N)/C(=C\c3ccc(SCc4ccco4)o3)C(=O)N=C2S1	·	-4	4	44*	-66	·
COCCCNC(=O)C[C@H]1C[C@H](C(=O)N2CCOCC2)[C@@]2(C)c3[nH]c4cc(CCC(=O)N(C)C)ccc4c3CCN2C1=O	-5	0	-1	16	-1	-2
CCOc1ccccc1CNc1ccc(O)cc1	-9	-4	0	42*	17	-1
COc1cc(/C=C2/SC(=S)N(Cc3ccccc3)C2=O)cc(Cl)c1O	1	9	11	36*	9	-4
CCOc1ccc(NC(=O)c2cnc3scc(C)n3c2=O)cc1	2	2	-3	-11	1	-1
CCCCCCCCCCCCCCCC[N+](C)(C)CCN(Cc1ccc(OC)cc1)c1ncccn1	·	23*	11	59*	-23	·
O=C(N/N=C/c1c[nH]c2ccccc12)C1CC1(c1ccccc1)c1ccccc1 (stereo not drawn)	4	13*	0	7	-15	3
CCC(C)Nc1nc(-c2ccc3c(c2)NC(=O)CO3)cs1 (stereo not drawn)	-10	1	-6	5	-1	-9
CCC1(C)Cc2ccccc2-c2nc(NCCO)n(-c3ccc(C)cc3)c(=O)c21 (stereo not drawn)	i	-2	2	38*	-9	i
O=C(CSCc1c(F)cccc1Cl)NCCc1ccccc1	2	-2	0	-1	1	0
SMILES	ADAM10 inh	NR3A LBD binder	MPTP inh	SKN-1 block	MT1-MMP act inh	ADAM17 inh
Cc1nn(C)c(C)c1CCC(=O)NC1CC(C)(C)Cc2c1cnn2-c1ccccc1 (stereo not drawn)	-4	-2	-1	15	-5	0
CC1(NC(=O)CC(c2ccccc2)(c2ccccc2)c2ccccc2)CCN(CCCc2ccccc2)C1=O (stereo not drawn)	18	-1	-2	25	-24	6
Cc1ccc(C(C)NC(=O)/C(C#N)=C\c2c(C)[nH]c3ccccc23)cc1 (stereo not drawn)	18	17*	2	9	0	-4
CC(=O)Nc1ccc(NC(=O)C(NS(=O)(=O)c2cccc3nsnc23)C(C)C)cc1 (stereo not drawn)	2	10*	-1	-7	-3	-3
COc1cc(/C=N/Nc2nc(C)nc3c2cnn3-c2ccccc2)ccc1O	-62	13*	4	13	-1	-37
COc1cc(/C=C/C(=O)/C=C(O)/C=C/c2ccc(O)c(OC)c2)ccc1O	3	27*	5	6	-21	2
COc1ccc(C(C)NC(=S)NCc2ccc(F)cc2)cc1OC (stereo not drawn)	5	-1	1	6	4	-4
CCOC(=O)Cn1c(=O)c2c(nc3n2CCCN3CCc2ccccc2)n(C)c1=O	1	1	1	4	3	0
CCOC(=O)c1nn(-c2ccc(F)cc2)c(=O)cc1OCC(=O)N1CCN(c2ccccc2)CC1	2	-3	1	13	-4	-1
Cc1cc(C)c2nc(NCc3ccccc3O)sc2c1	11	27*	4	0	0	-3
CCN(C(=O)C(C)OC(=O)CCCNC(=O)c1ccc(Cl)cc1)c1ccccc1 (stereo not drawn)	4	0	-1	-3	1	0
CCC1=NC(c2ccc(OC)c(OC)c2)N(O)C1(C)C (stereo not drawn)	0	-3	2	0	-1	5
CN(CCCN1CCOCC1)C(=O)c1cc(COc2cccc(C(F)(F)F)c2)on1	-8	-2	1	45*	2	-2
Nn1c(COc2cccc(Br)c2)nnc1SCC(=O)NCC1CCCO1 (stereo not drawn)	-17	2	0	-8	2	-2
O=C(COC(=O)c1cc([N+](=O)[O-])ccc1N1CCOCC1)Nc1ncc(Cl)cc1Cl	-2	-1	-2	10	0	2
CCOCCCn1c(=NC(=O)c2cccnc2)c(C(=O)OCC)cc2c(=O)n3ccccc3nc21	i	14*!	0	7	2	i
COc1ccc(C(=O)NC(=S)NNC(=O)c2c(-c3ccccc3)noc2C)cc1OC	5	-3	-4	12	5	2
COc1ccc(NC(=S)NNc2ccc(S(=O)(=O)Nc3ccccc3C(=O)O)cc2[N+](=O)[O-])cc1	10	16*	3	5	10	1
Cc1ccc(NS(=O)(=O)c2cc(C(=O)Nc3cccc([N+](=O)[O-])c3)ccc2C)cc1	-4	21*	38	3	-7	3
O=C(OCc1ccccc1)N1CCC2CC1c1c(-c3ccc(C(F)(F)F)cc3)cccc12 (stereo not drawn)	-5	2	-2	-6	3	-4

Screening results as filed in PubChem BioAssay.
